The experiment can be described thus: Displacement of [125I]IMPY from amyloid beta (1 to 42) aggregate after 2 hrs by gamma counting. The gist of the method: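 Competition binding in 1 mL PBS (0.2 M, pH 7.4). Aggregated Aβ1-42 fibrils (60 nM final) with [125I]IMPY and inhibitor at 10^-5 to 10^-10 M, added in ethanol. Nonspecific binding was defined with 1 μM IMPY. Incubated 2 h at 37 °C with shaking, then vacuum-filtered through glass fibre filters and the bound fraction gamma-counted. IC50 was converted to Ki by Cheng-Prusoff; triplicate, mean ± SD.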
In general terms: In a radioligand displacement assay an active substance lowers the binding of a labelled ligand.

pKi: −log10 of the molar value.

`CN(C)c1ccc(/C=C/C(=O)/C=C/c2cc([N+](=O)[O-])ccc2OCc2ccccc2)cc1`: the pKi (usually the Ki on a negative log10 scale, so that one unit is a factor of ten) is 7.48.

`O=C(/C=C/c1ccccc1)/C=C/c1ccccc1`: the pKi was 6.62.

In the case of `Cc1ccc(/C=C/C(=O)/C=C/c2ccc(N(C)C)cc2)cc1`, the pKi was 8.89.

Turning to `CN(C)c1ccc(/C=C/C(=O)/C=C/c2ccc(OCc3ccccc3)cc2)cc1`, the pKi is 8.70.

`O=C(/C=C/c1ccc(Cl)cc1)/C=C/c1ccc(Cl)cc1` showed a pKi of 8.05.

For the molecule `CN(C)c1ccc(/C=C/C(=O)/C=C/c2ccc(Br)s2)cc1`, the pKi is 8.42.

As to `CN(C)c1ccc(/C=C/C(=O)/C=C/c2ccco2)cc1`, the pKi is 8.07.
